According to article PMC3558982 (Chemical science (Royal Society of Chemistry : 2010), 2013):
Where two headings read alike, the source gives them in different places.

Legend:
Ddp1 = conditions: 30 minutes at 37 °C; ref 22c; cited from earlier work
Ddp1 phosphohydrolase = Ddp1 phosphohydrolase (Saccharomyces cerevisiae, UniProt Q99321); experiment: Inhibition of His-Ddp1 mediated Ap5A hydrolysis; format: biochemical, yeast; conditions: for inhibition profile of Ddp1 mediated Ap5A hydrolysis (in words): compared with 5PP-IP5, Figures 5b and S4
[1] = Stability in aqueous solution at room temperature; format: physicochemical; conditions: for decomposition in aqueous solution: neutral pH, 40 days at room temperature
protein kinase Akt = protein kinase Akt (Homo sapiens, UniProt P31749); experiment: Inhibition of Akt phosphorylation at threonine 308 by PDK1; format: biochemical
Summary of the method: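 Akt Thr308 phosphorylation was detected by Western blot with a phosphospecific antibody, with a total-Akt blot as loading control. IC50 was determined in three independent experiments.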

[2] = 1H and 31P NMR titration in D2O; format: physicochemical; conditions: D2O with 140mM K+, 10mM Na+, 1mM Mg2+, room temperature

Sequence of Ddp1 phosphohydrolase (Q99321 whole entry): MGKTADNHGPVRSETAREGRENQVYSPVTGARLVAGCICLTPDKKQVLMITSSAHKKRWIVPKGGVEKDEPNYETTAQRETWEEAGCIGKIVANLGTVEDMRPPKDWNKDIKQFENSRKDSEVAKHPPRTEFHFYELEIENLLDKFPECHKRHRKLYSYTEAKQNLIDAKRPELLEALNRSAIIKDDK
Sequence of protein kinase Akt (P31749 whole entry): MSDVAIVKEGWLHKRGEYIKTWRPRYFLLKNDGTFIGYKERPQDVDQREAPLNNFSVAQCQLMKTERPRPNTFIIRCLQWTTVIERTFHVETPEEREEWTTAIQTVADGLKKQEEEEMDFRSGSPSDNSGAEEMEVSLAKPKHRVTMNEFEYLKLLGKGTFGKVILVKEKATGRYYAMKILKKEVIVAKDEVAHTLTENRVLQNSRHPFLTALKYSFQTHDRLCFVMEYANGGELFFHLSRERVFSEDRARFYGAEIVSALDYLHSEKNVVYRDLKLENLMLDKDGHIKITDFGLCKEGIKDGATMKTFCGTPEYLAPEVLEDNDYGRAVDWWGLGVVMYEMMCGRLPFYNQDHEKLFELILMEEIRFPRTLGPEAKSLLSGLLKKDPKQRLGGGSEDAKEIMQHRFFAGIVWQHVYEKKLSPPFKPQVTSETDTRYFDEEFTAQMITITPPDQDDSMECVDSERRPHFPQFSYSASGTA

Row | inhibition profile of Ddp1 mediated Ap5A hydrolysis (in words) (Ddp1 phosphohydrolase) | decomposition in aqueous solution [1] | pD of ring inversion (conformational change) [2] | Structure (SMILES) | hydrolysis by Ddp1 (Ddp1) | also measured
1 | very similar inhibition profiles | no signs of decomposition | ~8.8 | O=P(O)(O)CP(=O)(O)O[C@H]1[C@H](OP(=O)(O)O)[C@@H](OP(=O)(O)O)[C@@H](OP(=O)(O)O)[C@@H](OP(=O)(O)O)[C@@H]1OP(=O)(O)O [5PCP-IP5] |  | IC50 (protein kinase Akt; read-out: IC50, inhibition of Akt phosphorylation at threonine 308, purified inactive Akt and activated PDK1, three independent experiments): 129 nM; decomposition at low or high pD ([1]; pD 2.0 or 13.0, 40 days at room temperature): no detectable decomposition
2 |  |  | ~8.8 | O=P(O)(O)O[C@H]1[C@@H](OP(=O)(O)O)[C@H](OP(=O)(O)O)[C@@H](OP(=O)(O)OP(=O)(O)O)[C@H](OP(=O)(O)O)[C@H]1OP(=O)(O)O [5PP-IP5, reference compound] | no signs of hydrolysis | IC50 (protein kinase Akt): 217 nM; IC50 (Ddp1 phosphohydrolase): 2500 nM

Further lines, the compound ahead of its results:

Row | Structure (SMILES) | inhibition profile of Ddp1 mediated Ap5A hydrolysis (in words) (Ddp1 phosphohydrolase) | decomposition in aqueous solution [1] | pD of ring inversion (conformational change) [2] | hydrolysis by Ddp1 (Ddp1) | also measured
3 | O=P(O)(O)OC1[C@@H](OP(=O)(O)O)[C@@H](OP(=O)(O)O)C(OP(=O)(O)OP(=O)(O)O)[C@H](OP(=O)(O)O)[C@H]1OP(=O)(O)O (stereo partly shown) [1PP-IP5] |  |  |  | completely hydrolysed to IP6 | 
4 | O=P(O)(O)CP(=O)(O)O[C@@H]1[C@@H](OP(=O)(O)O)[C@H](OP(=O)(O)O)[C@H](O)[C@H](OP(=O)(O)O)[C@H]1OP(=O)(O)O [5PCP-IP4] | very similar inhibition profiles | no signs of decomposition |  |  | 
5 | O=P(O)(O)OC1C(OP(=O)(O)O)C(OP(=O)(O)O)C(OP(=O)(O)O)C(OP(=O)(O)O)C1OP(=O)(O)O (stereo not shown) [IP6, inositol hexakisphosphate, reference compound] |  |  |  |  | IC50 in Ddp1 Ap5A hydrolysis relative to 5PP-IP5 (Ddp1 phosphohydrolase; data not shown): more than ten times higher
